From ChEMBL document CHEMBL5705899 (Biochem J, 2014)
Activity calls are given as the source filed them. The calls are words filed in the database; no cut-off is given here.

Assays:
[1] = molecular target: Hepatocyte growth factor receptor (Homo sapiens) (UniProt P08581); assay: Inhibition of human MET at 1 uM using poly(Ala,Glu,Lys,Tyr) as substrate in presence of 33P-ATP by ProQinase assay
[2] = molecular target: Ribosomal protein S6 kinase alpha-1 (Homo sapiens) (UniProt Q15418); assay: Inhibition of human RPS6KA1 at 1 uM using RBER-CHKtide as substrate in presence of 33P-ATP by ProQinase assay
Sequence of Ribosomal protein S6 kinase alpha-1 (Homo sapiens) (Q15418 whole entry, the tested form may be a part): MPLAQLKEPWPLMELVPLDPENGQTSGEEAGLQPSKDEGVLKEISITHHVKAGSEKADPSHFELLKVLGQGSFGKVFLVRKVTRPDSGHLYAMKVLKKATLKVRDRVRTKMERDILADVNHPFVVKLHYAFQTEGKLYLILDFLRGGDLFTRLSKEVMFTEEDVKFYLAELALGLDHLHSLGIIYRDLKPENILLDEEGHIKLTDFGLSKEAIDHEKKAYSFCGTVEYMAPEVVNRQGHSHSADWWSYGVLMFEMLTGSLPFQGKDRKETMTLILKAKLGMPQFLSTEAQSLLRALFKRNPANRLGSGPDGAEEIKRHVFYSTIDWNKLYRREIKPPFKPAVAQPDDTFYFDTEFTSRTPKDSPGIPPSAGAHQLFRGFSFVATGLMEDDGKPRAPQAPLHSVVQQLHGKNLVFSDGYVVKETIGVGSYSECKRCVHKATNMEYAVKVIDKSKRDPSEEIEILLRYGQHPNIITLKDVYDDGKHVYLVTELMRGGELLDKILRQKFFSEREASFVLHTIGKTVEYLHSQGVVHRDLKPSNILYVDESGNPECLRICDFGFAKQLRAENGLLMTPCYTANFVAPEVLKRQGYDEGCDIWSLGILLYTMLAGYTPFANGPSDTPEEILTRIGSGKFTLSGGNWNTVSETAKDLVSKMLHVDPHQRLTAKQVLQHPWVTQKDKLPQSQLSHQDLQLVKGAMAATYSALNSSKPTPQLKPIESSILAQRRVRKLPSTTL

[3] = molecular target: Tau-tubulin kinase 1 (Homo sapiens) (UniProt Q5TCY1); assay: Inhibition of recombinant human N-terminal GST-tagged TTBK1 (1 to 1321 residues) expressed in Escherichia coli assessed as remaining activity at 1 uM using RRKDLHDDEEDEAMSITA as substrate incubated for 30 mins in presence of [gamma-33P]ATP by filter binding method relative to control
[4] = molecular target: Dual specificity testis-specific protein kinase 1 (Homo sapiens) (UniProt Q15569); assay: Inhibition of recombinant human N-terminal GST-tagged TESK1 (1 to 315 residues) expressed in Escherichia coli assessed as remaining activity at 1 uM using Cofilin 2 as substrate incubated for 30 mins in presence of [gamma-33P]ATP by filter binding method relative to control
U2OS = assay: Inhibition of PI3K in human U2OS cells expressing FLAG-tagged SGK3 assessed as reduction in AKT phosphorylation at S473 residues at 0.01 to 1 uM 1 hr by immunoblot analysis; type: cell-based; conditions: dose 0.01-1 µM
Outline: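 Flp-In T-REx U2OS cells were grown in McCoy medium with 10% FBS. Expression of C-terminally FLAG-tagged full-length SGK3 was induced with 0.01 mg/ml doxycycline for 24 h. Cells were treated with inhibitor for 1 h and lysed in phosphatase-inhibitor buffer. Lysates were cleared at 16000 g for 10 min at 4°C, protein was measured by Bradford, and phosphorylation was read by immunoblot with ECL detection.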

[5] = molecular target: Glycogen synthase kinase-3 alpha (Homo sapiens) (UniProt P49840); assay: Inhibition of human GSK3alpha at 1 uM using SUPT5 754-837 as substrate in presence of 33P-ATP by ProQinase assay
[6] = molecular target: Cyclin-dependent kinase 2/cyclin E1 (Homo sapiens) (UniProt P24864+P24941); assay: Inhibition of human CDK2/CycE1 at 1 uM using RBER-CHKtide as substrate in presence of 33P-ATP by ProQinase assay; type: protein-complex assay
[7] = molecular target: Mitogen-activated protein kinase 9 (Homo sapiens) (UniProt P45984); assay: Inhibition of human JNK2 at 1 uM using ATF2 as substrate in presence of 33P-ATP by ProQinase assay
[8] = molecular target: Mitogen-activated protein kinase kinase kinase 2 (Homo sapiens) (UniProt Q9Y2U5); assay: Inhibition of human MEKK2 at 1 uM using casein as substrate in presence of 33P-ATP by ProQinase assay
[9] = molecular target: Dual specificity tyrosine-phosphorylation-regulated kinase 3 (Homo sapiens) (UniProt O43781); assay: Inhibition of human DYRK3 at 1 uM using RBER-IRStide as substrate in presence of 33P-ATP by ProQinase assay
[10] = molecular target: Focal adhesion kinase 1 (Homo sapiens) (UniProt Q05397); assay: Inhibition of human FAK (2 to 1052 residues) at 1 uM using polyEY as substrate in presence of 33P-ATP by ProQinase assay
[11] = molecular target: Mitogen-activated protein kinase kinase kinase kinase 5 (Homo sapiens) (UniProt Q9Y4K4); assay: Inhibition of MAP4K5 (unknown origin) assessed as remaining activity at 1 uM relative to control
Outline: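 Dundee panel of 140 protein kinases, tested at a single 1 μM concentration. Each assay was run in triplicate. Remaining activity is expressed relative to a control reaction without inhibitor, as mean ± S.D. Conditions for each kinase were those of the screening centre.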

[12] = molecular target: CDK4/Cyclin D3 (Homo sapiens) (UniProt P11802+P30281); assay: Inhibition of human CDK4/CycD3 at 1 uM using RBER-CHKtide as substrate in presence of 33P-ATP by ProQinase assay; type: protein-complex assay
PI3K p110 beta/p85 alpha = PI3K p110 beta/p85 alpha (Homo sapiens, UniProt P42338); assay: Inhibition of human PIK3CB/PIK3R1 using PIP2/PS as substrate by ADP-Glo assay; type: protein-complex assay
Sequence of PI3K p110 beta/p85 alpha (P27986 whole entry): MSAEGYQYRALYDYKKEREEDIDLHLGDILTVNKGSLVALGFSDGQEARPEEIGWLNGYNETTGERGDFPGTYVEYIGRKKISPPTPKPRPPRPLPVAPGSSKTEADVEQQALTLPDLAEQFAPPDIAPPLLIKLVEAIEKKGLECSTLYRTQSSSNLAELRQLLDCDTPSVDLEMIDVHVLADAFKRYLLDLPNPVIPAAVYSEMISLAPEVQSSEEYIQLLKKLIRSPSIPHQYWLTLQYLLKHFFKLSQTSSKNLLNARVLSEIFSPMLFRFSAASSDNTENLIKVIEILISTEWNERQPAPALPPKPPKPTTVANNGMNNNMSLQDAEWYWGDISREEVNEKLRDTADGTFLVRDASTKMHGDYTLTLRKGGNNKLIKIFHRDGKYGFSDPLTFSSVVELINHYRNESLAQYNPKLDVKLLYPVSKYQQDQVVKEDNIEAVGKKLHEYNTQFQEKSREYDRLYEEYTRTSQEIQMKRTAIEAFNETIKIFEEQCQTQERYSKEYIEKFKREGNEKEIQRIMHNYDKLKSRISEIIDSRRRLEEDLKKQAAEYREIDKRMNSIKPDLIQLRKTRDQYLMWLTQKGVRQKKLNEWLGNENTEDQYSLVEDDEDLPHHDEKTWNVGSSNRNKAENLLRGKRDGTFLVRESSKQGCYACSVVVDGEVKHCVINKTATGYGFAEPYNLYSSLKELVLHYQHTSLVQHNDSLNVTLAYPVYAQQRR
Sequence of PI3K p110 beta/p85 alpha (P42338 whole entry): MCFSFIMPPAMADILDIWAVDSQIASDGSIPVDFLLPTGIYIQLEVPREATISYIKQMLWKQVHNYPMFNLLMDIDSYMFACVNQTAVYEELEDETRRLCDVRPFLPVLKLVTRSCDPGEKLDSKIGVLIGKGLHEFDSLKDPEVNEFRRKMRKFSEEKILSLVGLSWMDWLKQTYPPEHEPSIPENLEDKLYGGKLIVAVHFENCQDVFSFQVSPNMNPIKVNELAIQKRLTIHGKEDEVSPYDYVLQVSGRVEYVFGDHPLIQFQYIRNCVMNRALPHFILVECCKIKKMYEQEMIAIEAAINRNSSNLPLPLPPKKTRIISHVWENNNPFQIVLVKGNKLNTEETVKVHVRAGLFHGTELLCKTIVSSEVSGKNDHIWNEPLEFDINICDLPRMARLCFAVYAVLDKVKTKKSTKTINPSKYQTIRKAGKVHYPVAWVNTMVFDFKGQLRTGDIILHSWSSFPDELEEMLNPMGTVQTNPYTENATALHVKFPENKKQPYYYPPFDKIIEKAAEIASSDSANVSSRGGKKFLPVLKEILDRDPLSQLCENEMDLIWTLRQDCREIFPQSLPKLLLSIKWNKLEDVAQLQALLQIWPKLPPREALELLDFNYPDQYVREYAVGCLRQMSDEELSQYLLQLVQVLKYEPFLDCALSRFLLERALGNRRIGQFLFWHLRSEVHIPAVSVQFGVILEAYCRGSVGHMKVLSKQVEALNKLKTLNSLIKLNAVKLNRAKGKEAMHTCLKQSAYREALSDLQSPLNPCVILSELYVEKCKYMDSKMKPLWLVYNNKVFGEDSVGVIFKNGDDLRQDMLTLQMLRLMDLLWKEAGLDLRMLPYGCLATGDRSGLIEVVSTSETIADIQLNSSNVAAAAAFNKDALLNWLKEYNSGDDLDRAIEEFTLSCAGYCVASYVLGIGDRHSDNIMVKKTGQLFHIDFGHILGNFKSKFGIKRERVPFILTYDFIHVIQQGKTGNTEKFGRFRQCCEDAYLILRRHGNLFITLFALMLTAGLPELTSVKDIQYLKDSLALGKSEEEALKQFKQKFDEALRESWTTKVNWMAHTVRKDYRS

[13] = molecular target: Serine/threonine-protein kinase 24 (Homo sapiens) (UniProt Q9Y6E0); assay: Inhibition of human MST3 at 1 uM using casein as substrate in presence of 33P-ATP by ProQinase assay
[14] = molecular target: Protein kinase C alpha type (Homo sapiens) (UniProt P17252); assay: Inhibition of recombinant human N-terminal His6-tagged PKCalpha (1 to 672 residues) expressed in baculovirus infected Sf21 cells assessed as remaining activity at 1 uM using Histone H1 as substrate incubated for 30 mins in presence of [gamma-33P]ATP by filter binding method relative to control
[15] = molecular target: Leucine-rich repeat serine/threonine-protein kinase 2 (Homo sapiens) (UniProt Q5S007); assay: Inhibition of human LRRK2 at 1 uM using RBER-GSK3 as substrate in presence of 33P-ATP by ProQinase assay
[16] = molecular target: Dual specificity protein kinase TTK (Homo sapiens) (UniProt P33981); assay: Inhibition of human TTK at 1 uM using RBER-CHKtide as substrate in presence of 33P-ATP by ProQinase assay
Sequence of Dual specificity protein kinase TTK (Homo sapiens) (P33981 whole entry, the tested form may be a part): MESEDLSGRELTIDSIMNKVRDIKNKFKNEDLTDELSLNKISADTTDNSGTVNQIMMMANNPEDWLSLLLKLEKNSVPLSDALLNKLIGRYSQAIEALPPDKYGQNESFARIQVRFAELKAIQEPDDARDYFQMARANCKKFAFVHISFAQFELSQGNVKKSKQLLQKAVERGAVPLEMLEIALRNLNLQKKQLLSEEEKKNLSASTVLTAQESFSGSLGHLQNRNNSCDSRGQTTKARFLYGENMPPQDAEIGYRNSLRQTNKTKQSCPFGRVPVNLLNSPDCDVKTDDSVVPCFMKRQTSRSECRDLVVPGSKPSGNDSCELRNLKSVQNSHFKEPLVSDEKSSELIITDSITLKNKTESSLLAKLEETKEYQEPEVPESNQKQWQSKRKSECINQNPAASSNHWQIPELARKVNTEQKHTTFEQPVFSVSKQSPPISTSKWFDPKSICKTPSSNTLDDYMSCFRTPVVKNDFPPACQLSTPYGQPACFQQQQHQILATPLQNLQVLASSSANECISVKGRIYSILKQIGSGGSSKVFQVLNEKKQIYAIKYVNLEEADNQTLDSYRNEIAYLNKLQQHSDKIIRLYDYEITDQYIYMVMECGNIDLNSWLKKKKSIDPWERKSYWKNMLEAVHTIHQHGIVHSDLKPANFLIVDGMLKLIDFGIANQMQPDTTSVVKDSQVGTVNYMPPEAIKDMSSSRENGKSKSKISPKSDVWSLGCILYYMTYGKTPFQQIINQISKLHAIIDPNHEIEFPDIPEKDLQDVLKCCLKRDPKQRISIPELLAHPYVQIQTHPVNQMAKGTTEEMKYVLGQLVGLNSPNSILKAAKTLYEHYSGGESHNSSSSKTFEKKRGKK

[17] = molecular target: Misshapen-like kinase 1 (Homo sapiens) (UniProt Q8N4C8); assay: Inhibition of recombinant human N-terminal GST-tagged MINK1 (1 to 320 residues) expressed in baculovirus infected Sf21 cells assessed as remaining activity at 1 uM using MBP as substrate incubated for 30 mins in presence of [gamma-33P]ATP by filter binding method relative to control
Sequence of Misshapen-like kinase 1 (Homo sapiens) (Q8N4C8 whole entry, looked up, the tested form may be a part): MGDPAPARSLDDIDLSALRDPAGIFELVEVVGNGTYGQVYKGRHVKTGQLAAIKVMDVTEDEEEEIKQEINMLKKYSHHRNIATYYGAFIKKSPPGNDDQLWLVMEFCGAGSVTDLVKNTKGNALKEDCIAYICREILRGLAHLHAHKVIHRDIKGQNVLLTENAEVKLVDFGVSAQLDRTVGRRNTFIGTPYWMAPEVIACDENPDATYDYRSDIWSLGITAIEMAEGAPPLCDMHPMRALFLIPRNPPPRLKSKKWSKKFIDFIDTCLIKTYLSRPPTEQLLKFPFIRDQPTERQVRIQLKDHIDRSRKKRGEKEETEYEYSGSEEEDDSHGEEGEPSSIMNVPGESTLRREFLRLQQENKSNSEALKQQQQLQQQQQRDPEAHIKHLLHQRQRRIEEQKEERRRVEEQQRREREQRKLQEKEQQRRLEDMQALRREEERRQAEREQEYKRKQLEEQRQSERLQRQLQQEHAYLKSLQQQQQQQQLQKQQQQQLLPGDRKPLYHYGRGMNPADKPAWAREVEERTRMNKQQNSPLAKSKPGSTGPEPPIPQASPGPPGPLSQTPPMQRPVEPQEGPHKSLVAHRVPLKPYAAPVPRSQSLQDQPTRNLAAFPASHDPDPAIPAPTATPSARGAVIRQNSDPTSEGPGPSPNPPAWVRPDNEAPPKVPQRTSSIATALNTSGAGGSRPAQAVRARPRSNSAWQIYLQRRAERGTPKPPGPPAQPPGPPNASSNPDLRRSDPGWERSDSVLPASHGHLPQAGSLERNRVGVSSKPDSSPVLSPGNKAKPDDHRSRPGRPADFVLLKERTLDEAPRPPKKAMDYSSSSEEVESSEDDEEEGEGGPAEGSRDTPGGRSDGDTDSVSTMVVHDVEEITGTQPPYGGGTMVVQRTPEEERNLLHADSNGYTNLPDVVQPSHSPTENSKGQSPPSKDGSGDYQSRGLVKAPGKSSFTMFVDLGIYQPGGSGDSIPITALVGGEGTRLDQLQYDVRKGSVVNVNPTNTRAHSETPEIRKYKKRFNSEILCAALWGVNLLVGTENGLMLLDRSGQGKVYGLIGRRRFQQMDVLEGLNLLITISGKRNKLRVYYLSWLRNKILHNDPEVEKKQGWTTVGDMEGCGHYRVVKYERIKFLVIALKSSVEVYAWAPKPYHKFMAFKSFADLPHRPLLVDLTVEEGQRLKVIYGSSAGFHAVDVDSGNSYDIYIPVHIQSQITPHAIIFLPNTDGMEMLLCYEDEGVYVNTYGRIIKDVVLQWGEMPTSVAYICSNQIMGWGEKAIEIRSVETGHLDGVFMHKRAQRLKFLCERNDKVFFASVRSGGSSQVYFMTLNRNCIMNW

[18] = molecular target: Mitogen-activated protein kinase 13 (Homo sapiens) (UniProt O15264); assay: Inhibition of human p38delta at 1 uM using RBER-CHKtide as substrate in presence of 33P-ATP by ProQinase assay
Sequence of Mitogen-activated protein kinase 13 (Homo sapiens) (O15264 whole entry): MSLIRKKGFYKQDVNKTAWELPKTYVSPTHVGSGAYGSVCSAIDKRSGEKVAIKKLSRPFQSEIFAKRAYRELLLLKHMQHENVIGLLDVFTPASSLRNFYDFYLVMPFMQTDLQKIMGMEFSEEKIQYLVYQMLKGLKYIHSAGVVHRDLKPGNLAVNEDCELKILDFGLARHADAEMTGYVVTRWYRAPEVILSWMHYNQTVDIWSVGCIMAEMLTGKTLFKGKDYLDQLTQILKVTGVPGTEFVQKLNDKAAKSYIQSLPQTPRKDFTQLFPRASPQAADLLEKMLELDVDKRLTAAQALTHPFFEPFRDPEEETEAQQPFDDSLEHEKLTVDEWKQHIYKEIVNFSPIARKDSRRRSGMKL

[19] = molecular target: Wee1-like protein kinase (Homo sapiens) (UniProt P30291); assay: Inhibition of human WEE1 at 1 uM using poly(Ala,Glu,Lys,Tyr) as substrate in presence of 33P-ATP by ProQinase assay
[20] = molecular target: Ephrin type-B receptor 4 (Homo sapiens) (UniProt P54760); assay: Inhibition of human EPHB4 at 1 uM using polyEY as substrate in presence of 33P-ATP by ProQinase assay
[21] = molecular target: Tyrosine-protein kinase Lyn (Homo sapiens) (UniProt P07948); assay: Inhibition of human LYN at 1 uM using polyEY as substrate in presence of 33P-ATP by ProQinase assay
[22] = molecular target: Serine/threonine-protein kinase TAO2 (Homo sapiens) (UniProt Q9UL54); assay: Inhibition of human TAOK2 at 1 uM using casein as substrate in presence of 33P-ATP by ProQinase assay

Structure (SMILES): CC(C)(O)CNc1ncc(-c2ccnc(Nc3ccnc(Cl)c3)n2)c(CC2CC2)n1
- inhibition [1]: inactive
- inhibition [2]: inactive
- Activity [3]: 106%
- Activity [4]: 95%
- inhibition (U2OS): inactive
- inhibition [5]: inactive
- inhibition [6]: inactive
- inhibition [7]: inactive
- inhibition [8]: inactive
- inhibition [9]: inactive
- inhibition [10]: inactive
- Activity [11]: 105%
- inhibition [12]: inactive
- IC50 (PI3K p110 beta/p85 alpha): > 10 µM
- inhibition [13]: inactive
- Activity [14]: 119%
- inhibition [15]: inactive
- inhibition [16]: inactive
- Activity [17]: 103%
- inhibition [18]: inactive
- inhibition [19]: inactive
- inhibition [20]: inactive
- inhibition [21]: inactive
- inhibition [22]: inactive
